Test results as given in ChEMBL document CHEMBL5316281, “Trojan Horse Siderophore Conjugates Induce Pseudomonas aeruginosa Suicide and Qualify the TonB Protein as a Novel Antibiotic Target” (2023).
The source made the active and inactive calls. The calls are words filed in the database; no cut-off is given here. Where a SMILES comes first, the peptide text is derived from it. [ ]: non-standard residue; d: D form. The star is where a group is joined. X6 = CC(=O)Oc1cccc(C(=O)NCc2cc(CNC(=O)c3cccc(OC(C)=O)c3OC(C)=O)c(NC(=O)CCCc3cn(CCOCCOCCOCCOCCOCCOCCOCCOCCNC(=O)COCC(=O)*)nn3)c(CNC(=O)c3cccc(OC(C)=O)c3OC(C)=O)c2)c1OC(C)=O; X1 = O=C(COCC(=O)*)NCCOCCOCCOCCOCCOCCOCCOCCOCCn1cc(CCCC(=O)Nc2c(CNC(=O)c3cccc(O)c3O)cc(CNC(=O)c3cccc(O)c3O)cc2CNC(=O)c2cccc(O)c2O)nn1; X5 = O=C(CCSSCCC(=O)*)NCCOCCOCCOCCOCCOCCn1cc(CCCC(=O)Nc2c(CNC(=O)c3cccc(O)c3O)cc(CNC(=O)c3cccc(O)c3O)cc2CNC(=O)c2cccc(O)c2O)nn1; Benzoyl(2,3-diOH) = O=C(c1cccc(O)c1O)*

How the values were obtained:
[1] = system: Pseudomonas aeruginosa; test: Antimicrobial activity against Pseudomonas aeruginosa harboring deltapvdF-deltapchA mutant assessed as inhibition of bacterial growth by measuring minimal inhibitory concentration incubated for 24 hrs in presence of iron-depleted CAA medium; assay type: functional
[2] = system: Pseudomonas aeruginosa; test: Antimicrobial activity against Pseudomonas aeruginosa harboring deltapvdF-deltapchA mutant assessed as inhibition of bacterial growth by measuring minimal inhibitory concentration incubated for 48 hrs in presence of iron-depleted CAA medium; assay type: functional
[3] = system: Pseudomonas aeruginosa; test: Antimicrobial activity against Pseudomonas aeruginosa PAO1 assessed as inhibition of bacterial growth in presence of iron-depleted CAA medium; assay type: functional, organism-based
[4] = system: Pseudomonas aeruginosa; test: Antimicrobial activity against Pseudomonas aeruginosa harboring deltapvdF-deltapchA mutant assessed as increase in pfeA transcription level at 10 uM incubated for 8 hrs in presence of iron-depleted CAA medium by qRT-PCR analysis; assay type: functional, organism-based
How it was run: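 Cells grown in CAA medium for 8 h at 30 °C with vigorous shaking, with or without 10 μM compound; 2.5 x 10⁸ cells stabilized in two volumes RNAprotect; RNA processed per earlier protocol; RT-qPCR with primer efficiencies from serially diluted genomic DNA; double ΔCT analysis.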

| Molecule | MIC [1] [µM] | MIC [2] [µM] | Activity [3] | Activity [4] |
| --- | --- | --- | --- | --- |
| CC[C@H](C)[C@H](NC(=O)[C@H](CCSC)NC(=O)[C@@H](NC(=O)[C@H](C)NC(=O)CNC(=O)[C@H](CC(C)C)NC(=O)[C@H](CC(=O)O)NC(=O)[C@@H](NC(=O)[C@H](CO)NC(=O)[C@H](CO)NC(=O)[C@H](CC(=O)O)NC(=O)c1cccc(O)c1O)C(C)C)[C@@H](C)O)C(=O)N[C@H](C(=O)N[C@@H](CO)C(=O)N[C@@H](CC(N)=O)C(=O)N[C@@H](CCC(N)=O)C(=O)N[C@@H](CC(C)C)C(=O)NCC(=O)N[C@H](C(=O)N[C@H](C(=O)N[C@@H](CCCCN)C(N)=O)[C@@H](C)CC)[C@@H](C)O)[C@@H](C)O | > 64 | > 64 | inactive | – |
| CC[C@@H](C)[C@@H](NC(=O)[C@@H](CCSC)NC(=O)[C@H](NC(=O)[C@@H](C)NC(=O)CNC(=O)[C@@H](CC(C)C)NC(=O)[C@@H](CC(=O)O)NC(=O)[C@H](NC(=O)[C@@H](CO)NC(=O)[C@@H](CO)NC(=O)[C@@H](CC(=O)O)NC(=O)c1cccc(O)c1O)C(C)C)[C@H](C)O)C(=O)N[C@@H](C(=O)N[C@H](CO)C(=O)N[C@H](CC(N)=O)C(=O)N[C@H](CCC(N)=O)C(=O)N[C@H](CC(C)C)C(=O)NCC(=O)N[C@@H](C(=O)N[C@@H](C(=O)N[C@H](CCCCN)C(N)=O)[C@H](C)CC)[C@H](C)O)[C@@H](C)O | > 64 | > 64 | inactive | – |
| CC[C@H](C)[C@H](NC(=O)[C@H](CCSC)NC(=O)[C@@H](NC(=O)[C@H](C)NC(=O)CNC(=O)[C@H](CC(C)C)NC(=O)[C@H](CC(=O)O)NC(=O)[C@@H](NC(=O)[C@H](CO)NC(=O)[C@H](CO)NC(=O)[C@@H](N)CC(=O)O)C(C)C)[C@@H](C)O)C(=O)N[C@H](C(=O)N[C@@H](CO)C(=O)N[C@@H](CC(N)=O)C(=O)N[C@@H](CCC(N)=O)C(=O)N[C@@H](CC(C)C)C(=O)NCC(=O)N[C@H](C(=O)N[C@H](C(=O)N[C@@H](CCCCNC(=O)c1cccc(O)c1O)C(N)=O)[C@@H](C)CC)[C@@H](C)O)[C@@H](C)O (H-DSSVDLGATMITSNQLGTIK(Benzoyl(2,3-diOH))-NH2) | > 64 | > 64 | inactive | – |
| CC[C@H](C)[C@H](NC(=O)[C@@H](N)C(C)C)C(=O)N[C@@H](CCC(=O)O)C(=O)N[C@@H](CC(C)C)C(=O)NCC(=O)N[C@@H](CCC(=O)O)C(=O)N[C@@H](CCC(N)=O)C(=O)N[C@H](C(=O)N[C@H](C(=O)N[C@H](C(=O)N[C@@H](C)C(=O)N[C@H](C(=O)N[C@@H](C)C(=O)N[C@@H](CCC(N)=O)C(=O)N[C@@H](CCC(=O)O)C(=O)N[C@@H](CCC(=O)O)C(=O)N[C@H](C(=O)N[C@@H](CCCCN)C(=O)N[C@@H](CCC(N)=O)C(=O)N[C@@H](CCCCNC(=O)c1cccc(O)c1O)C(N)=O)[C@@H](C)O)[C@@H](C)O)C(C)C)C(C)C)[C@@H](C)O (H-VIELGEQTVVATAQEETKQK(Benzoyl(2,3-diOH))-NH2) | > 64 | > 64 | inactive | – |
| CC[C@H](C)[C@H](NC(=O)[C@@H](N)C(C)C)C(=O)N[C@@H](CCC(=O)O)C(=O)N[C@@H](CC(C)C)C(=O)NCC(=O)N[C@@H](CCC(=O)O)C(=O)N[C@@H](CCC(N)=O)C(=O)N[C@H](C(=O)N[C@H](C(=O)N[C@H](C(=O)N[C@@H](C)C(=O)N[C@H](C(=O)N[C@@H](C)C(=O)N[C@@H](CCC(N)=O)C(=O)N[C@@H](CCC(=O)O)C(=O)N[C@@H](CCC(=O)O)C(=O)N[C@H](C(=O)N[C@@H](CCCCN)C(=O)N[C@@H](CCC(N)=O)C(=O)N[C@@H](CCCCNC(=O)CCSSCCC(=O)NCCOCCOCCOCCOCCOCCn1cc(CCCC(=O)Nc2c(CNC(=O)c3cccc(O)c3O)cc(CNC(=O)c3cccc(O)c3O)cc2CNC(=O)c2cccc(O)c2O)nn1)C(N)=O)[C@@H](C)O)[C@@H](C)O)C(C)C)C(C)C)[C@@H](C)O (H-VIELGEQTVVATAQEETKQK(X5)-NH2) | > 64 | > 64 | inactive | – |
| CC[C@H](C)[C@H](NC(=O)[C@@H](N)C(C)C)C(=O)N[C@@H](CCC(=O)O)C(=O)N[C@@H](CC(C)C)C(=O)NCC(=O)N[C@@H](CCC(=O)O)C(=O)N[C@@H](CCC(N)=O)C(=O)N[C@H](C(=O)N[C@H](C(=O)N[C@H](C(=O)N[C@@H](C)C(=O)N[C@H](C(=O)N[C@@H](C)C(=O)N[C@@H](CCC(N)=O)C(=O)N[C@@H](CCC(=O)O)C(=O)N[C@@H](CCC(=O)O)C(=O)N[C@H](C(=O)N[C@@H](CCCCN)C(=O)N[C@@H](CCC(N)=O)C(=O)N[C@@H](CCCCNC(=O)COCC(=O)NCCOCCOCCOCCOCCOCCOCCOCCOCCn1cc(CCCC(=O)Nc2c(CNC(=O)c3cccc(OC(C)=O)c3OC(C)=O)cc(CNC(=O)c3cccc(OC(C)=O)c3OC(C)=O)cc2CNC(=O)c2cccc(OC(C)=O)c2OC(C)=O)nn1)C(N)=O)[C@@H](C)O)[C@@H](C)O)C(C)C)C(C)C)[C@@H](C)O (H-VIELGEQTVVATAQEETKQK(X6)-NH2) | > 64 | > 64 | inactive | – |
| CSCC[C@H](NC(=O)[C@H](CCC(N)=O)NC(=O)[C@@H](NC(=O)[C@H](CC(C)C)NC(=O)[C@H](CC(=O)O)NC(=O)[C@H](CC(=O)O)NC(=O)COCC(=O)NCCOCCOCCOCCOCCOCCOCCOCCOCCn1cc(CCCC(=O)Nc2c(CNC(=O)c3cccc(O)c3O)cc(CNC(=O)c3cccc(O)c3O)cc2CNC(=O)c2cccc(O)c2O)nn1)C(C)C)C(=O)N[C@@H](CO)C(=O)N1CCC[C@H]1C(=O)N[C@@H](CO)C(=O)N[C@H](C(=O)N[C@@H](CCCCN)C(N)=O)C(C)C (X1-DDLVQMSPSVK-NH2) | > 64 | > 64 | inactive | – |
| CC(C)[C@H](NC(=O)[C@@H](NC(=O)[C@@H](NC(=O)[C@H](CCC(N)=O)NC(=O)[C@H](CCC(=O)O)NC(=O)COCC(=O)NCCOCCOCCOCCOCCOCCOCCOCCOCCn1cc(CCCC(=O)Nc2c(CNC(=O)c3cccc(O)c3O)cc(CNC(=O)c3cccc(O)c3O)cc2CNC(=O)c2cccc(O)c2O)nn1)[C@@H](C)O)C(C)C)C(=O)N[C@@H](C)C(=O)N[C@H](C(=O)N[C@@H](C)C(=O)N[C@@H](CCC(N)=O)C(=O)N[C@@H](CCCCN)C(N)=O)[C@@H](C)O (X1-EQTVVATAQK-NH2) | > 64 | > 64 | inactive | – |
| CC[C@H](C)[C@H](NC(=O)[C@H](CCSC)NC(=O)[C@@H](NC(=O)[C@H](C)NC(=O)CNC(=O)[C@H](CC(C)C)NC(=O)[C@H](CC(=O)O)NC(=O)[C@@H](NC(=O)COCC(=O)NCCOCCOCCOCCOCCOCCOCCOCCOCCn1cc(CCCC(=O)Nc2c(CNC(=O)c3cccc(O)c3O)cc(CNC(=O)c3cccc(O)c3O)cc2CNC(=O)c2cccc(O)c2O)nn1)C(C)C)[C@@H](C)O)C(=O)N[C@H](C(=O)N[C@@H](CO)C(=O)N[C@@H](CC(N)=O)C(=O)N[C@@H](CCCCN)C(N)=O)[C@@H](C)O (X1-VDLGATMITSNK-NH2) | > 64 | > 64 | inactive | – |
| CC[C@H](C)[C@H](NC(=O)[C@@H](NC(=O)c1cccc(O)c1O)C(C)C)C(=O)N[C@@H](CCC(=O)O)C(=O)N[C@@H](CC(C)C)C(=O)NCC(=O)N[C@@H](CCC(=O)O)C(=O)N[C@@H](CCC(N)=O)C(=O)N[C@H](C(=O)N[C@H](C(=O)N[C@H](C(=O)N[C@@H](C)C(=O)N[C@H](C(=O)N[C@@H](C)C(=O)N[C@@H](CCC(N)=O)C(=O)N[C@@H](CCC(=O)O)C(=O)N[C@@H](CCC(=O)O)C(=O)N[C@H](C(=O)N[C@@H](CCCCN)C(=O)N[C@@H](CCC(N)=O)C(=O)N[C@@H](CCCCN)C(N)=O)[C@@H](C)O)[C@@H](C)O)C(C)C)C(C)C)[C@@H](C)O ({Benzoyl(2,3-diOH)}-VIELGEQTVVATAQEETKQK-NH2) | > 64 | > 64 | inactive | – |
| CC[C@@H](C)[C@@H](NC(=O)[C@H](NC(=O)c1cccc(O)c1O)C(C)C)C(=O)N[C@H](CCC(=O)O)C(=O)N[C@H](CC(C)C)C(=O)NCC(=O)N[C@H](CCC(=O)O)C(=O)N[C@H](CCC(N)=O)C(=O)N[C@@H](C(=O)N[C@@H](C(=O)N[C@@H](C(=O)N[C@H](C)C(=O)N[C@@H](C(=O)N[C@H](C)C(=O)N[C@H](CCC(N)=O)C(=O)N[C@H](CCC(=O)O)C(=O)N[C@H](CCC(=O)O)C(=O)N[C@@H](C(=O)N[C@H](CCCCN)C(=O)N[C@H](CCC(N)=O)C(=O)N[C@H](CCCCN)C(N)=O)[C@H](C)O)[C@H](C)O)C(C)C)C(C)C)[C@H](C)O ({Benzoyl(2,3-diOH)}-[dV][dI][dE][dL]G[dE][dQ][dT][dV][dV][dA][dT][dA][dQ][dE][dE][dT][dK][dQ][dK]-NH2) | > 64 | > 64 | inactive | – |
| CN[C@@H]1[C@@H](O)[C@@H](O[C@@H]2[C@@H](O)[C@H](O[C@H]3O[C@H](C(C)N)CC[C@H]3N)[C@@H](N)C[C@H]2N)OC[C@]1(C)O (some centres not stated) [GENTAMICIN C2] | 1 | 4 | inactive | – |
| H-DDLVQMSPSVK-NH2 | – | – | inactive | inactive |
| H-GEQTVVATAQK-NH2 | – | – | inactive | inactive |
| H-VDLGATMITSNK-NH2 | – | – | inactive | inactive |
